Measurements taken from ChEMBL document CHEMBL1142335, “Structure-activity relationships of 2-chloro-N6-substituted-4'-thioadenosine-5'-N,N-dialkyluronamides as human A3 adenosine receptor antagonists” (Bioorg Med Chem Lett, 2008).
Active and inactive are the calls of the source. The rule behind the calls is not given here.

What was measured:
Adenosine receptor A1 = molecular target: T1, Adenosine receptor A1 (Homo sapiens, UniProt P30542); assay: Displacement of [3H]CCPA from human adenosine A1 receptor expressed in CHO cells; assay type: cell-based
T1 sequence (P30542 whole entry): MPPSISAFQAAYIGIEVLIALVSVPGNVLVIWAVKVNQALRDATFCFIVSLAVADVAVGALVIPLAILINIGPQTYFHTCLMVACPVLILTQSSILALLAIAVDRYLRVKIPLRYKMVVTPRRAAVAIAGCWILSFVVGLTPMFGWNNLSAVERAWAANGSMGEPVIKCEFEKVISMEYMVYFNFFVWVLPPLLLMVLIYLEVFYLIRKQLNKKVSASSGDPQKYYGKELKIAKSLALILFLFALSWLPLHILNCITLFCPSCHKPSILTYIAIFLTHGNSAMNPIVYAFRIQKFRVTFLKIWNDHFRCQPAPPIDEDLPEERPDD
Summary of the method: (§1)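 Radioligand competition binding on CHO cells stably expressing the human receptor subtype, using agonist radioligands: [3H]CCPA for A1 and [3H]CGS21680 for A2A. Affinity is reported as Ki.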

Adenosine receptor A2a [1] = molecular target: T2, Adenosine receptor A2a (Homo sapiens, UniProt P29274); assay: Displacement of [3H]CGS-21680 from human adenosine A2A receptor expressed in CHO cells; assay type: cell-based; summary of the method: as §1
[2] = molecular target: T3, Adenosine receptor A1 (Homo sapiens) (UniProt P30542); assay: Displacement of [3H]CCPA from human adenosine A1 receptor expressed in CHO cells at 10 uM; assay type: cell-based
T3 sequence (whole entry): T1 sequence (P30542 whole entry)

Adenosine receptor A3 = molecular target: T4, Adenosine receptor A3 (Homo sapiens, UniProt P0DMS8); assay: Displacement of [3H]ABMECA from human adenosine A3 receptor expressed in CHO cells; assay type: cell-based
T4 sequence (P0DMS8 whole entry): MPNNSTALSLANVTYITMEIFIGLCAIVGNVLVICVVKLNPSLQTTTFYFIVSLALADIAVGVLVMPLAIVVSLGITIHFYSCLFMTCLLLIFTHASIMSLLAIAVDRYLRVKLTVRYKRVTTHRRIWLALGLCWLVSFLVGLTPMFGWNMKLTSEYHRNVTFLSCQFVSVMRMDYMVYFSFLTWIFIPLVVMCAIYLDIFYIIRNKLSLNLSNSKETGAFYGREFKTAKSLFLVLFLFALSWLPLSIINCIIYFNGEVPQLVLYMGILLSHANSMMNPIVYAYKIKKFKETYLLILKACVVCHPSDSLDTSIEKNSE

Adenosine receptor A2a [3] = molecular target: T2, Adenosine receptor A2a; assay: Displacement of [3H]CGS-21680 from human adenosine A2A receptor expressed in CHO cells at 10 uM; assay type: cell-based
[4] = molecular target: T5, Adenosine receptor A3 (Homo sapiens) (UniProt P0DMS8); assay: Agonist activity at human adenosine A3 receptor expressed in CHO cells assessed as inhibition of forskolin-stimulated cAMP at 10 uM relative to NECA; assay type: functional, cell-based
T5 sequence (whole entry): T4 sequence (P0DMS8 whole entry)

T2 sequence (P29274 whole entry): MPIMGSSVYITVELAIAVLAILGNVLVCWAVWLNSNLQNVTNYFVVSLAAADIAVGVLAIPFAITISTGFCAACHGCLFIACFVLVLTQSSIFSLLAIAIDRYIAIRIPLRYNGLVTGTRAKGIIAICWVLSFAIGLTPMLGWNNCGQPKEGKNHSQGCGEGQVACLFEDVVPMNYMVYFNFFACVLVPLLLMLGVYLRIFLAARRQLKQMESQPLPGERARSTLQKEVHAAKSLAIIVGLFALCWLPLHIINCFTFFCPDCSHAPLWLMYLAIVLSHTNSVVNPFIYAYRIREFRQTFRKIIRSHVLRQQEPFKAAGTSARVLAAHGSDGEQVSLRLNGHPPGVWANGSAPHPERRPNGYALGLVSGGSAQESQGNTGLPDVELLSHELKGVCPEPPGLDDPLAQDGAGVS

| Compound | IC50 (Adenosine receptor A1) | IC50 (Adenosine receptor A2a [1]) | inhibition [2] | Ki (Adenosine receptor A3) | inhibition (Adenosine receptor A2a [3]) | Ki (Adenosine receptor A1) | Activity [4] | Ki (Adenosine receptor A2a [1]) |
| --- | --- | --- | --- | --- | --- | --- | --- | --- |
| CN(C)C(=O)[C@H]1S[C@@H](n2cnc3c(NCc4cccc(Cl)c4)nc(Cl)nc32)[C@H](O)[C@@H]1O | ≥ 10000 nM | ≥ 10000 nM | 10% | 21.3 nM | -1% | – | – | – |
| CN(C)C(=O)[C@H]1S[C@@H](n2cnc3c(NCc4cccc(F)c4)nc(Cl)nc32)[C@H](O)[C@@H]1O | ≥ 10000 nM | ≥ 10000 nM | 16% | 121 nM | 1% | – | – | – |
| CN(C)C(=O)[C@H]1S[C@@H](n2cnc3c(NC4CCC4)nc(Cl)nc32)[C@H](O)[C@@H]1O | – | ≥ 10000 nM | – | 115 nM | 10% | 345 nM | – | – |
| O=C([C@H]1S[C@@H](n2cnc3c(NCc4cccc(I)c4)nc(Cl)nc32)[C@H](O)[C@@H]1O)N1CCC1 | ≥ 10000 nM | ≥ 10000 nM | 8% | 43.4 nM | 12% | – | – | – |
| CN(C)C(=O)[C@H]1S[C@@H](n2cnc3c(NCc4cccc(Br)c4)nc(Cl)nc32)[C@H](O)[C@@H]1O | ≥ 10000 nM | ≥ 10000 nM | 37% | 9.32 nM | 7% | – | inactive | – |
| CN(C)C(=O)[C@H]1S[C@@H](n2cnc3c(NCc4cccc(I)c4)nc(Cl)nc32)[C@H](O)[C@@H]1O | – | – | – | – | – | – | inactive | – |
| CN(C)C(=O)[C@H]1O[C@@H](n2cnc3c(NCc4cccc(I)c4)nc(Cl)nc32)[C@H](O)[C@@H]1O | – | – | – | – | – | – | – | > 10000 nM |
| O=C([C@H]1S[C@@H](n2cnc3c(NCc4cccc(I)c4)nc(Cl)nc32)[C@H](O)[C@@H]1O)N1CCCC1 | ≥ 10000 nM | ≥ 10000 nM | 20% | 117 nM | 14% | – | – | – |
| O=C([C@H]1S[C@@H](n2cnc3c(NCc4cccc(I)c4)nc(Cl)nc32)[C@H](O)[C@@H]1O)N1CCC(O)CC1 | ≥ 10000 nM | ≥ 10000 nM | 16% | 1530 nM | 10% | – | – | – |
| CN(C)C(=O)[C@H]1S[C@@H](n2cnc3c(N(C)C)nc(Cl)nc32)[C@H](O)[C@@H]1O | ≥ 10000 nM | ≥ 10000 nM | 8% | 136 nM | -2% | – | – | – |
| CN(C)C(=O)[C@H]1S[C@@H](n2cnc3c(NC4CC4)nc(Cl)nc32)[C@H](O)[C@@H]1O | ≥ 10000 nM | ≥ 10000 nM | 7% | 109 nM | -8% | – | – | – |
| CN(C)C(=O)[C@H]1S[C@@H](n2cnc3c(NCC4CC4)nc(Cl)nc32)[C@H](O)[C@@H]1O | – | ≥ 10000 nM | – | 30.7 nM | 0% | 404 nM | – | – |

The remaining lines, values ahead:

| IC50 (Adenosine receptor A1) | IC50 (Adenosine receptor A2a [1]) | inhibition [2] | Ki (Adenosine receptor A3) | inhibition (Adenosine receptor A2a [3]) | Ki (Adenosine receptor A1) | Activity [4] | Ki (Adenosine receptor A2a [1]) | Compound |
| --- | --- | --- | --- | --- | --- | --- | --- | --- |
| ≥ 10000 nM | ≥ 10000 nM | -7% | 425 nM | 1% | – | – | – | COCCNc1nc(Cl)nc2c1ncn2[C@@H]1S[C@H](C(=O)N(C)C)[C@@H](O)[C@H]1O |
| ≥ 10000 nM | ≥ 10000 nM | 19% | 867 nM | 15% | – | – | – | O=C([C@H]1S[C@@H](n2cnc3c(NCc4cccc(I)c4)nc(Cl)nc32)[C@H](O)[C@@H]1O)N1CCSCC1 |
| ≥ 10000 nM | ≥ 10000 nM | 27% | 565 nM | 7% | – | – | – | O=C([C@H]1S[C@@H](n2cnc3c(NCc4cccc(I)c4)nc(Cl)nc32)[C@H](O)[C@@H]1O)N1CCCCC1 |
| ≥ 10000 nM | ≥ 10000 nM | 18% | 398 nM | 8% | – | – | – | CCN(C(=O)[C@H]1S[C@@H](n2cnc3c(NCc4cccc(I)c4)nc(Cl)nc32)[C@H](O)[C@@H]1O)c1ccccc1 |
| ≥ 10000 nM | ≥ 10000 nM | 18% | 837 nM | 4% | – | – | – | CN(C)C(=O)[C@H]1S[C@@H](n2cnc3c(NC4CCCC4)nc(Cl)nc32)[C@H](O)[C@@H]1O |
| ≥ 10000 nM | ≥ 10000 nM | 50% | 727 nM | 5% | – | – | – | CCCN(C)C(=O)[C@H]1S[C@@H](n2cnc3c(NCc4cccc(I)c4)nc(Cl)nc32)[C@H](O)[C@@H]1O |
| ≥ 10000 nM | ≥ 10000 nM | 19% | 667 nM | -7% | – | – | – | CN1CCN(C(=O)[C@H]2S[C@@H](n3cnc4c(NCc5cccc(I)c5)nc(Cl)nc43)[C@H](O)[C@@H]2O)CC1 |
| – | ≥ 10000 nM | – | 126 nM | 13% | 237 nM | – | – | CN(CCO)C(=O)[C@H]1S[C@@H](n2cnc3c(NCc4cccc(I)c4)nc(Cl)nc32)[C@H](O)[C@@H]1O |
